hERG rescue = shields human hERG channel from block by proarrhythmic agents; CHO-hERG, FluxOR thallium flux, dofetilide IC70 present; hit rate 0.51% among 310,000; activation (rescue from dofetilide block), less the hit threshold, % at 10 µM; AID 1511;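 active means activation above the mean of controls blocked by dofetilide plus 5 SD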;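 further: thallium influx through hERG after potassium depolarization seen as dye fluorescence rise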
KCNK9 block = inhibitors of human KCNK9 two-pore domain potassium channel; HEK293 KCNK9, FluxOR thallium flux fluorescence; stronger effect = lower value; B-score at 10 µM; hit rate 1.2% among 310,000;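 active means ratio B-score over 3 SD below the library mean, with starting fluorescence within 5 SD of its mean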;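 further: negative B-score means less thallium flux so channel inhibition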
KCNQ1 block = human KCNQ1 channel inhibition; P51787; CHO-K1 KCNQ1, FluxOR thallium flux fluorescence; stronger effect = higher value; B-score at 10 µM; hit rate 1.3% among 310,000; AID 2642;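 active means compounds whose thallium flux B-score, printed positive for inhibition, exceeds three library SD while starting fluorescence stays within three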;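 further: channel opened by potassium depolarization with thallium stimulus after 20 min compound exposure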
KCNQ1 act = human KCNQ1 channel potentiation or activation; CHO-K1 KCNQ1, thallium flux FluxOR fluorescence; stronger effect = higher value; B-score at 10 µM; hit rate 0.35% among 310,000;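 active means fluorescence ratio B-score, a plate-corrected score, at least three library SD, with initial intensity B-score within 5 SD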
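System: CHO-K1 cells stably expressing KCNQ1 / Medium: assay buffer for compound exposure, DMSO matched across wells / Reagent: thallium- and potassium-containing depolarizing buffer / Compound: one concentration, matched DMSO / Incubation: 20 min compound pretreatment at room temperature / Measured by: kinetic FluxOR fluorescence, 10 s baseline plus 110 s post-stimulus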
Cl transport mod = KCC2 (human) Cl- transport modulation | Q9H2X9 | KCC2 cells, thallium flux FluoZin-2 fluorescence | B-score of Tl+ flux slope (higher = more flux/activation; lower = inhibition) at 10 µM | hit rate 2.2% among 190,000;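 active means thallium flux slope and its plate-corrected score both differing from the plate sample mean at a set confidence after two filtering rounds, in either direction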;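 further: slope of fluorescence scaled to starting intensity during 10 to 20 s after thallium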
KCNK3 inh = human KCNK3 channel inhibition, primary screen. B-score at 10 µM. O14649. CHO-KCNK3 thallium flux, FluxOR fluorescence; stronger effect = lower value. hit rate 0.84% among 340,000;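 active means B-score under library mean minus 4 SD, starting fluorescence ratio at most library mean plus 5 SD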;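 further: more negative B-score means stronger inhibition of thallium flux through KCNK3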
KCNK9 block conf = confirmation of human KCNK9 potassium channel inhibitors. shares compounds with KCNK9 block. HEK293 KCNK9 cells, FluxOR thallium flux fluorescence. inhibition, % at 10 µM. hit rate 43% among 4,900. AID 492992;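 active means thallium signal inhibited by more than 5 SD of the compound-free buffer control wells, on both duplicate plates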;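 further: 0% = assay buffer control wells without compound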
Kir21 sel = mouse Kir2.1 off-target activity of KCNK9 modulators | shares compounds with KCNK9 block | Kir2.1 cells, FluxOR thallium flux fluorescence | hit rate 4% among 4,900 | inhibition, % at 10 µM | AID 492993;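 active means thallium signal drop more than 5 SD beyond the mean of the no-compound control wells, seen in both duplicate plates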;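 further: signal is fluorescence rise after thallium addition divided by baseline fluorescence; plate controls were assay buffer only for no effect and full block by chlorpromazine control for full effect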
Target sequence (P35561 whole entry, looked up): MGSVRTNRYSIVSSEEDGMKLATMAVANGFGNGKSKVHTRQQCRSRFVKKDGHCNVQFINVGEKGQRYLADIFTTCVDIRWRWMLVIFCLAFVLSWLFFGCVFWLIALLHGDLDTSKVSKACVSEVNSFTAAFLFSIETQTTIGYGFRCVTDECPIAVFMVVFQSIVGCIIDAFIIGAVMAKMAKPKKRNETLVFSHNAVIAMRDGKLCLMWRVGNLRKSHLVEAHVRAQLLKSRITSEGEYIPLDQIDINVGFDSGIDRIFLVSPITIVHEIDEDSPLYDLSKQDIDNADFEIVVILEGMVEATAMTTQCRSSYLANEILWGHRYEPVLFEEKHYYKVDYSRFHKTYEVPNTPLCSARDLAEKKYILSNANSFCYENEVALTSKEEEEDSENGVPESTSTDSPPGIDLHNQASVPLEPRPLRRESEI
HEK293 Tl ctr = non-induced cell nonspecific activity of KCNK9 modulators | inhibition, % at 10 µM | shares compounds with KCNK9 block | non-induced KCNK9-HEK293, FluxOR thallium flux | hit rate 40% among 4,900;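 active means thallium signal drop beyond 5 SD of the untreated control mean, on both duplicate plates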;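 further: plate controls were buffer only IC0 wells for no effect and SID17386958 at its maximal inhibitory level for full effect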
* hit, by the source's call; i = inactive; nt = no result shown. A selection: hits, their analogues and other compounds. The true share with any hit is near 4.1%.

SMILES	hERG rescue	KCNK9 block	KCNQ1 block	KCNQ1 act	Cl transport mod	KCNK3 inh	KCNK9 block conf	Kir21 sel	HEK293 Tl ctr
O=S(=O)(c1ccccc1)N(CC(O)Cn1c2ccccc2c2ccccc21)c1ccccc1 (centres undefined)	-13	-11*	i	i	0.03	i	40%*	i	25%*
Nc1ccc(Cn2ccc3c4c(N)nc(N)nc4ccc32)cc1	nt	nt	nt	nt	nt	i	nt	nt	nt
COc1ccc(NC2CCCN(C(=O)C3(C)CCCCC3)C2)cc1 (centres undefined)	-5	i	i	i	nt	i	i	i	i
O=C(NCCNc1ccc([N+](=O)[O-])cc1C(F)(F)F)c1ccccc1	-8	i	i	i	-0.91	i	i	i	i
CN1CCN(C(=S)c2cn(Cc3ccc(F)cc3)c3ccccc23)CC1	-11	i	i	i	nt	i	nt	nt	nt
CCCCCCCCCCOC(=O)Cn1c(COc2ccccc2)[n+](C)c2ccccc21	-23	-15*	8*	i	nt	i	72%*	75%*	34%*
COc1ccc(-c2cc(C(F)(F)F)nc(SCc3cccc(C(=O)O)c3)n2)cc1	-16	i	i	i	nt	i	i	i	i
CC(/C=C1\SC(=S)N(C(C(=O)O)c2ccccc2)C1=O)=C\c1ccccc1 (centres undefined)	-19	i	i	i	-1.7	i	i	i	i
COc1ccc(NC2CCCN(C(=O)c3cn(C)c4ccccc34)C2)cc1 (centres undefined)	-6	i	i	i	nt	i	i	i	i
Cc1cc(C(=O)NCC(=O)OC(C(=O)Nc2cc(C(F)(F)F)ccc2Cl)c2ccccc2)ccc1[N+](=O)[O-] (centres undefined)	-6	-20*	i	i	0.28	-9.5*	62%*	i	32%*
Cc1ccc(/C=N/N2CCN(Cc3cccc4ccccc34)CC2)o1	-9	i	i	i	-0.74	i	i	i	i
Cc1cccc(/C(N)=N/OC(=O)CCCN2C(=O)c3ccccc3C2=O)c1	-3	i	i	i	0.82	i	i	i	i
Nc1nnc(SCC(=O)Nc2cccc(Cl)c2)s1	nt	nt	nt	nt	nt	i	nt	nt	nt
O=C(COC(=O)CN1C(=O)COc2ccccc21)NCc1ccc(F)cc1	-9	i	i	i	nt	i	nt	nt	nt
Cn1c(=O)c2sccc2n2c(CCCC(=O)Nc3ccc(F)cc3F)nnc12	-11	i	i	i	nt	i	nt	nt	nt
c1ccc(-c2nc(-c3nccc4ccccc34)oc2-c2ccccc2)cc1	-9	i	i	i	-0.057	i	i	i	i
C=CCn1c(=O)c(C(=O)OCC)c(O)c2ccccc21	-7	i	i	i	-1.9	i	nt	nt	nt
CS(=O)(=O)N(Cc1cccc(CN(C(C(=O)O)c2ccccc2)S(C)(=O)=O)c1)C(C(=O)O)c1ccccc1 (centres undefined)	-3	i	i	i	nt	i	nt	nt	nt
COc1cccc(-n2cc(CN(C)Cc3nc(Cc4ccccc4)no3)cn2)c1	-9	i	i	i	-1.2	i	i	i	i
Cc1ccc(C2=NN(C(=O)CCC(=O)O)C(c3ccc4c(c3)OCO4)C2)cc1 (centres undefined)	-8	i	i	i	nt	i	nt	nt	nt
C/C(=N\Nc1ncc(Cl)cc1Cl)c1ccccn1	-29	-10*	11*	i	2.8	i	50%*	i	36%*
COc1ccc(CCNC(=O)c2ccc(Cl)c(S(=O)(=O)N(C)c3ccccc3)c2)cc1	-8	i	i	i	-1.3	i	i	i	i
